According to the array DNA melting data of Ke et al. (doi:10.1101/2024.01.08.574731):

Columns and labels:
[1] = folding enthalpy; higher = less favourable; fluorescence melt of hairpins on a sequencing array, two-state fit; settings: sodium 0.088 M
Outline: (§1)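 With Cy3 and quencher oligos annealed, library hairpins on a sequenced MiSeq flow cell were imaged for Cy3 fluorescence in 50 mM Na-HEPES pH 8.0, 25 mM NaCl, in 2.5 °C steps up to 60 °C. Melting temperature and folding enthalpy were derived from bootstrapped two-state fits of signals normalised to pre-quench Cy3 and to control constructs. Four replicates were combined by inverse variance, with fitted temperatures raised by 9.35 °C to match UV melts.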

[2] = melting temperature; fluorescence melt of hairpins on a sequencing array, two-state fit, raised by 9.35 °C to match UV melts; settings: sodium 0.088 M
Outline: as §1

| Sequence | folding enthalpy [1] | Tm [2] |
| --- | --- | --- |
| GTCTCAGGAAACCGAGAC (((((.(....).))))) | -30.8 kcal/mol | 45.7 °C |
| GAGCGCGAAAGCGCCCTC ((((((....)))..))) | -7.61 kcal/mol | 46.8 °C |
| GTGTCGGAAACGACAC ((((((....)))))) | -30.9 kcal/mol | 69.2 °C |
| GATCACGATCGTGATC ((((((....)))))) | -47.4 kcal/mol | 59.6 °C |
| GCTGTGCGAAAGCCCGGC ((.(.((....)).).)) | -20 kcal/mol | 46.8 °C |
| GGTTCGGGAAACTGAGCC ((.((.(....).)).)) | -27.1 kcal/mol | 39.3 °C |
| GTCCTTGGAAACAAGAAC ((.((((....)))).)) | -14.2 kcal/mol | 30.5 °C |
| GTTTCCGGAAACAGAAAC (((((.(....).))))) | -13.2 kcal/mol | 35.1 °C |
| GTTATTGGAAACAATAAC (((((((....))))))) | -35 kcal/mol | 49.7 °C |
| GTGCCCGAAAGGGCTCAC ((((((....)))..))) | -7.4 kcal/mol | 45.5 °C |
| GGAGATCGAAAGATTTCC (((.(((....))).))) | -33 kcal/mol | 46.5 °C |
| GCTACTGGAAACAGCAGC (((.(((....))).))) | -28.7 kcal/mol | 44.7 °C |
| GTGCTTACGAAAGTACAC (((..(((....)))))) | -9.43 kcal/mol | 34 °C |
| GCAGGAGGAAACCCCTGC (((((.(....).))))) | -41.4 kcal/mol | 50.9 °C |
| GGATCCGAAAGGAGTTCC ((((((....)))..))) | -14.8 kcal/mol | 32.8 °C |
| GGTTCCGAAAGGACAACC ((((((....)))..))) | -19.9 kcal/mol | 36.7 °C |
| GTATATGCGAAAGCATAC (((..(((....)))))) | -8.89 kcal/mol | 32.1 °C |
| GCTTATGAAAATAAGC ((((((....)))))) | -31.8 kcal/mol | 51.6 °C |
| GATCCGGCAACGGATC ((((((....)))))) | -35 kcal/mol | 67.8 °C |
| GCCCTCGAAAGAGGTGGC ((((((....)))..))) | -17.7 kcal/mol | 48.4 °C |
| TTCCCGAAAGGGAA (((((....))))) | -24 kcal/mol | 56.1 °C |
| GAAGATACGAAAGTATTC (((..(((....)))))) | -8.74 kcal/mol | 27.7 °C |
| GGGCTGACGAAAGTCCCC (((..(((....)))))) | -18.1 kcal/mol | 42.8 °C |

| Sequence | folding enthalpy [1] | Tm [2] |
| --- | --- | --- |
| GAACCAGAAATGGTTC ((((((....)))))) | -33.6 kcal/mol | 54.2 °C |
| GGCGACGAAAGTCGTGCC ((((((....)))..))) | -12.7 kcal/mol | 51.2 °C |
| GCTTAAGGAAACTTAGGC ((.((((....)))).)) | -23 kcal/mol | 36.3 °C |
| CGGTTCGGAAACGAGCCG (((.(((....))).))) | -50.5 kcal/mol | 58.6 °C |
| GGGCCCCGAAAGGGTCCC (((.(((....))).))) | -27.4 kcal/mol | 65.2 °C |
| GCTTCTGGAAACAGAAGC (((((((....))))))) | -49 kcal/mol | 64.9 °C |
| GAAAACGGAAACGTTTTC (((((((....))))))) | -39.4 kcal/mol | 57.9 °C |
| GCTGTTGGAAACAACGGC ((.((((....)))).)) | -39.8 kcal/mol | 54.3 °C |
| GCCTTGCGAAAGCAGAGC ((..(((....)))..)) | -11.7 kcal/mol | 51.2 °C |
| GATCTATAATTAGATC ((((((....)))))) | -25.5 kcal/mol | 39.9 °C |
| GCCACGCGAAAGCAGGGC (((..((....))..))) | -23.5 kcal/mol | 61.6 °C |
| GATCCAGAATGGATC ((((((...)))))) | -50.9 kcal/mol | 58.1 °C |
| GGGAGGAAACTCCC (((((....))))) | -33.5 kcal/mol | 56 °C |
| AGGTCGAAAGACCT (((((....))))) | -22.1 kcal/mol | 67.4 °C |
| GTACACTCGAAAGAGTAC (((..(((....)))))) | -13.8 kcal/mol | 29.4 °C |
| GTTTTTCGAAAGAAGAAC (((.(((....))).))) | -32.5 kcal/mol | 37.3 °C |
| GTTAGCGAAAGCTAAAC ((((((....))).))) | -13.7 kcal/mol | 46.5 °C |
| GTATCAGGAAACTGACAC ((.((((....)))).)) | -22.7 kcal/mol | 32.1 °C |
| GGGATCACGAAAGTGCCC (((..(((....)))))) | -15.3 kcal/mol | 39.3 °C |
| GAGCTGGGAAACTAGCTC (((((.(....).))))) | -38.7 kcal/mol | 52.5 °C |
| GACAGCGAAAGCTTAGTC ((((((....)))..))) | -19 kcal/mol | 38.1 °C |
| GATCAGATCGCTGATC ((((((....)))))) | -28.2 kcal/mol | 48.9 °C |
| GCAGCGCGAAAGCGTAGC ((..(((....)))..)) | -15.9 kcal/mol | 56.4 °C |

| Sequence | folding enthalpy [1] | Tm [2] |
| --- | --- | --- |
| GCATGTGGAAACACATAC (.(((((....))))).) | -14.9 kcal/mol | 38.6 °C |
| GCCTGGCGAAAGCCGGC (((.(((....)))))) | -16.5 kcal/mol | 68.1 °C |
| GATCTGATTTCAGATC ((((((....)))))) | -34.4 kcal/mol | 51.4 °C |
| GTTGTGTCGAAAGACAAC (((..(((....)))))) | -24.9 kcal/mol | 51.1 °C |
| GTGACAGGAAACCGTCAC (((((.(....).))))) | -34.6 kcal/mol | 50.4 °C |
| GCATTTCGAAAGAACTGC (((.(((....))).))) | -32.1 kcal/mol | 43 °C |
| GCAGGGCGAAAGCTCAGC ((.(.((....)).).)) | -18.4 kcal/mol | 48.3 °C |
| GCTGTAGGAAACTACAAC (.(((((....))))).) | -19.2 kcal/mol | 30.9 °C |
| GACAGCGCGAAAGCGGTC (((..(((....)))))) | -11.4 kcal/mol | 41.8 °C |
| GTGGAAGGAAACTTCTAC ((.((((....)))).)) | -27.8 kcal/mol | 39.3 °C |
| GTGTGAGGAAACTCATGC (..((((....))))..) | -23.5 kcal/mol | 36.8 °C |
| GATCTATATGTAGATC ((((((....)))))) | -35.4 kcal/mol | 45.5 °C |
| GACTAACGAAAGTTGGTC (((.(((....))).))) | -40.4 kcal/mol | 51.3 °C |
| GCGCCGCGAAAGCAGTGC ((.(.((....)).).)) | -19.4 kcal/mol | 53.5 °C |
| GAGAACCGAAAGGTCTC (((.(((....)))))) | -20.6 kcal/mol | 48.1 °C |
| CGTTACGGAAACGTGACG (((.(((....))).))) | -52.2 kcal/mol | 51.5 °C |
| GATCTTTGTTAAGATC ((((((....)))))) | -33.6 kcal/mol | 44 °C |
| GAAATACGAAAGTAATTC (((.(((....))).))) | -15 kcal/mol | 32.9 °C |
| GATCAGCTCGCTGATC ((((((....)))))) | -57.4 kcal/mol | 62.9 °C |
| GATCGGCTGGCCGATC ((((((....)))))) | -38.2 kcal/mol | 68.3 °C |
| GACGTGCGAAAGCATGTC (((.(((....))).))) | -35.2 kcal/mol | 65.1 °C |
| GATCCAGTGTTGGATC ((((((....)))))) | -36.9 kcal/mol | 50.8 °C |
| GGGCATTCGAAAGAACCC (((..(((....)))))) | -14.2 kcal/mol | 29.5 °C |
